The subject of one assay is Leishmania amazonensis. As to the kind of experiment: Antileishmanial activity against Leishmania amazonensis MHOM/BR/76/LTB-012 axenic amastigotes after 72 hrs by MTT assay. To be noted: MHOM/BR/76/LTB-012, 72 h. It is filed as functional, organism-based. In short, it runs like this:
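Axenic amastigotes kept by weekly subpassage in MAA/20 medium, 32 ± 1 °C, 5% CO2. Seeded in 96-well plates. Compounds in DMSO tested at four concentrations (50–0.05 µg/mL or 50–0.2 µg/mL, depending on compound) for 72 h. MTT added for 4 h, stopped with 2-propanol/SDS, OD read at 570 nm. % inhibition computed against untreated control; IC50 from inhibition curve. Triplicates; amphotericin B reference.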
On the technique in general: Tetrazolium assays rely on reduction of a dye to a coloured formazan, in cell work by metabolically active cells.

A short description of assay [1]: Cytotoxicity against mouse peritoneal macrophages assessed as cell viability after 48 hrs by hematocytometer. It counts as cell-based. To be noted: Peritoneal macrophage cell.
A further assay relates to Vero. Put plainly: Cytotoxicity against african green monkey Vero cells assessed as [3H]-hypoxanthine incorporation after 48 hrs. To be noted: Chlorocebus sabaeus. It counts as cell-based. In short, it runs like this:
(§1)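 Cells grown in RPMI with 10% fetal calf serum and exposed to serial compound dilutions for 48 h. Growth measured by [3H]-hypoxanthine incorporation relative to untreated control cultures. Inhibition percentages plotted versus concentration; IC50 read graphically.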

The next assay concerns MCF7. Put plainly: Cytotoxicity against human MCF7 cells assessed as [3H]-hypoxanthine incorporation after 48 hrs. It is filed as cell-based. The method in brief: as §1

SMILES strings stand for the structures.

By IC50 is commonly meant the concentration that inhibits the measured activity by half. In the case of `CCC[C@H](C)OC(=O)/C=C/c1ccc(O)c(O)c1`, the IC50 was 2 µM in the assay with Leishmania amazonensis, 72 µM in assay [1], 62 µM in the assay with Vero and 14 µM in the assay on MCF7.

On to `CCCCC[C@H](C)OC(=O)/C=C/c1ccc(O)c(O)c1`, for which the IC50 with Leishmania amazonensis was found to be 10 µM; in assay [1], 16.1 µM; in the assay with Vero, 89.8 µM; in the assay on MCF7, 10.6 µM.

Consider `CCCCCCC[C@H](C)OC(=O)/C=C/c1ccc(O)c(O)c1`, for which the concentration for half-maximal inhibition (IC50) stood at 1.8 µM with Leishmania amazonensis, 12.7 µM in assay [1], 31 µM in the assay with Vero and 3.2 µM in the assay on MCF7.

In the case of `O=C1OC[C@H]([C@H](O)c2ccc3c(c2)OCO3)[C@H]1Cc1ccc2c(c1)OCO2`, the IC50 in the assay on Leishmania amazonensis came to 79.4 µM; with Vero, 114 µM; with MCF7 it was 151 µM.

On to `C[C@@H]1[C@H](O)[C@@H](C)/C=C/C=C/C=C/C=C/C=C/C=C/C=C/[C@H](O[C@@H]2O[C@H](C)[C@@H](O)[C@H](N)[C@@H]2O)C[C@@H]2O[C@](O)(C[C@@H](O)C[C@@H](O)[C@H](O)CC[C@@H](O)C[C@@H](O)CC(=O)O[C@H]1C)C[C@H](O)[C@H]2C(=O)O` [AMPHOTERICIN B], for which the IC50 stood at 0.11 µM in the assay on Leishmania amazonensis and 3.6 µM in assay [1].

`O=C(O)/C=C/c1ccc(O)c(O)c1` [CAFFEIC ACID]: the IC50 with Leishmania amazonensis was 17.8 µM; in assay [1] it was above 550 µM; in the assay with Vero it was above 550 µM; in the assay with MCF7, above 550 µM.

`OC[C@H](Cc1ccc2c(c1)OCO2)[C@H](CO)Cc1ccc2c(c1)OCO2` [DIHYDROCUBEBIN]: the 50% inhibitory concentration (IC50) in the assay on Leishmania amazonensis was above 140 µM; in the assay with Vero, 83.8 µM; in the assay with MCF7 it was 89.4 µM.

For the compound `O=C(CC(CO)C(=O)c1ccc2c(c1)OCO2)c1ccc2c(c1)OCO2` (stereo not given) [JUSTIFLORINOL], the half-maximal inhibitory concentration (IC50) with Leishmania amazonensis is above 140 µM; in the assay on Vero it was above 281 µM; with MCF7, 140 µM.

As for `O=C1OC[C@H]([C@H](O)c2ccc3c(c2)OCO3)[C@H]1C(=O)c1ccc2c(c1)OCO2` [SANGUINOLIGNAN A], the 50% inhibitory concentration (IC50) is 36.7 µM with Leishmania amazonensis, above 260 µM in assay [1], 109 µM in the assay with Vero and 146 µM in the assay with MCF7.

In the case of `O=C1OC[C@@H]([C@H](O)c2ccc3c(c2)OCO3)[C@H]1C(=O)c1ccc2c(c1)OCO2` [SANGUINOLIGNAN B], the IC50 in the assay on Leishmania amazonensis was above 130 µM; with Vero it was above 260 µM; in the assay on MCF7, 250 µM.

For the compound `COc1ccc([C@@H](OC(C)=O)[C@H]2COC(=O)[C@@H]2C(=O)c2ccc3c(c2)OCO3)cc1OC` [SANGUINOLIGNAN C], the IC50 in the assay on Leishmania amazonensis is 105 µM; in the assay on Vero, above 226 µM; in the assay with MCF7, 79.2 µM.

Regarding `CC(=O)O[C@H](c1ccc2c(c1)OCO2)[C@H]1C(=O)OC[C@@H]1C(=O)c1ccc2c(c1)OCO2` [SANGUINOLIGNAN D], the concentration for half-maximal inhibition (IC50) was 69.7 µM in the assay with Leishmania amazonensis, 82.1 µM with Vero and 17.1 µM in the assay on MCF7.

These data come from ChEMBL document CHEMBL1641391, “Caffeic acid esters and lignans from Piper sanguineispicum” (J Nat Prod, 2010).
